Experimental data published in ChEMBL document CHEMBL3868624, “Design, synthesis, biological evaluation, and molecular modeling studies of chalcone-rivastigmine hybrids as cholinesterase inhibitors” (Bioorg Med Chem, 2017).
Activity calls are given as the source filed them. The rule behind the calls is not given here.

Tests used:
[1] = target: T1, Cholinesterase (Homo sapiens, UniProt P06276); assay: Inhibition of human serum BChE using S-Butyrylthiocholine iodide as substrate at 10 uM preincubated for 15 mins followed by substrate addition by Ellman's method
[2] = system: SH-SY5Y; assay: Antioxidant activity against t-BHP-induced oxidative stress in human SH-SY5Y cells assessed as inhibition of ROS production at 1 to 5 uM after 24 hrs by DCFH-DA probe based flow cytometric analysis; type: functional, cell-based
Outline: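 SH-SY5Y cells seeded at 5×10^4 per well, left 16-18 h, then exposed to compound for 24 h. Cells were washed in PBS and loaded with 5 μM DCFH-DA together with 100 μM t-BHP in PBS, 30 min at 37 °C, 5% CO2. After washing and resuspension, flow cytometry read ex 488/em 525 nm. Value reported as (FIsample−FIblank)/(FIcontrol−FIblank)×100%, untreated cells as control, curcumin as positive control.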

[3] = Cytotoxicity against human SH-SY5Y cells assessed as cell viability at 12.5 uM after 48 hrs by MTT assay relative to control; type: toxicity, cell-based; details: read-out: Activity
Outline: (§1)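 SH-SY5Y cells seeded at 5×10³ per well and grown 16-18 h, then exposed to 6.25, 12.5, 25, 50 or 100 µM compound for 48 h. MTT (2.5 mg/mL solution) was added for 4 h at 37 °C, 5% CO₂. Formazan was dissolved in DMSO and absorbance read at 490 nm. Viability is relative to control, mean ± SEM of experiments in triplicate.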

[4] = Cytotoxicity against human SH-SY5Y cells assessed as cell viability at 50 uM after 48 hrs by MTT assay relative to control; type: toxicity, cell-based; details: read-out: Activity; outline: as §1
[5] = Cytotoxicity against human SH-SY5Y cells assessed as cell viability at 6.25 uM after 48 hrs by MTT assay relative to control; type: toxicity, cell-based; details: read-out: Activity; outline: as §1
[6] = target: T1, Cholinesterase; assay: Inhibition of human serum BChE using S-Butyrylthiocholine iodide as substrate preincubated for 15 mins followed by substrate addition by Ellman's method
Outline: (§2)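 Ellman assay in phosphate buffer pH 8.0 (0.08 M Na₂HPO₄/0.02 M NaH₂PO₄). hAChE at 0.004 U/mL or hBChE at 0.002 U/mL was preincubated with compound for 15 min at 37 °C. DTNB and ATC (hAChE) or BTC (hBChE) were added, each 50 µM final. A412 was read over 5 min and inhibition set against no-compound wells. IC50 from a variable-slope fit, mean ± SD of three independent experiments.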

[7] = Cytotoxicity against human SH-SY5Y cells assessed as cell viability at 100 uM after 48 hrs by MTT assay relative to control; type: toxicity, cell-based; details: read-out: Activity; outline: as §1
[8] = Cytotoxicity against human SH-SY5Y cells assessed as cell viability at 25 uM after 48 hrs by MTT assay relative to control; type: toxicity, cell-based; details: read-out: Activity; outline: as §1
[9] = target: T2, Acetylcholinesterase (Homo sapiens, UniProt P22303); assay: Inhibition of human recombinant AChE using acetylthiocholine iodide as substrate preincubated for 15 mins followed by substrate addition by Ellman's method; outline: as §2
[10] = target: T1, Cholinesterase; assay: Non-competitive inhibition of human serum BChE using S-Butyrylthiocholine iodide as substrate preincubated for 15 mins followed by substrate addition by Lineweaver-Burk plot analysis
Outline: (§3)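 For kinetics, hAChE (0.004 U/mL) or hBChE (0.002 U/mL) was preincubated 15 min at 37 °C with inhibitor at three concentrations spanning 100-900 nM. DTNB was then added, followed by ATC or BTC at six serial concentrations from 0.125 to 1 mM. A412 was read for 5 min at 1-min intervals. Km and Vmax came from Michaelis-Menten fits, and mechanism from Lineweaver-Burk plots.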

[11] = target: T2, Acetylcholinesterase; assay: Non-competitive inhibition of human recombinant AChE using acetylthiocholine iodide as substrate preincubated for 15 mins followed by substrate addition by Lineweaver-Burk plot analysis; outline: as §3

T1 sequence (P06276 whole entry): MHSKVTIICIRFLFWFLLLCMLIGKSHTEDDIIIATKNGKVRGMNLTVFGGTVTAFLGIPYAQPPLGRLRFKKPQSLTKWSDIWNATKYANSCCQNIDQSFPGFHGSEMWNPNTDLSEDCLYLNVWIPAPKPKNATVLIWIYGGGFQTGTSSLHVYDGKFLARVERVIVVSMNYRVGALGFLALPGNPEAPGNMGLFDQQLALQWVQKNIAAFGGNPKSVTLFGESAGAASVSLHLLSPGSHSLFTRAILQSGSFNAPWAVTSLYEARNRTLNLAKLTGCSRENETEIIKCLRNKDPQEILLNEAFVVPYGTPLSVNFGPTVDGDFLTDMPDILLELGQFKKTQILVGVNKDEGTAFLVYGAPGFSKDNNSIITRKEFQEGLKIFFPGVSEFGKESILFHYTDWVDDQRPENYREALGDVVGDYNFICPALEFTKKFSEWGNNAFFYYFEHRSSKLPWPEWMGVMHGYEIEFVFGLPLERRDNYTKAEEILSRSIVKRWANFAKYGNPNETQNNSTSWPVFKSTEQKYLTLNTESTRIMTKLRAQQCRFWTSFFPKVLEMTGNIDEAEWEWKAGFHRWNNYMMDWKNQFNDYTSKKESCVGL
T2 sequence (P22303 whole entry): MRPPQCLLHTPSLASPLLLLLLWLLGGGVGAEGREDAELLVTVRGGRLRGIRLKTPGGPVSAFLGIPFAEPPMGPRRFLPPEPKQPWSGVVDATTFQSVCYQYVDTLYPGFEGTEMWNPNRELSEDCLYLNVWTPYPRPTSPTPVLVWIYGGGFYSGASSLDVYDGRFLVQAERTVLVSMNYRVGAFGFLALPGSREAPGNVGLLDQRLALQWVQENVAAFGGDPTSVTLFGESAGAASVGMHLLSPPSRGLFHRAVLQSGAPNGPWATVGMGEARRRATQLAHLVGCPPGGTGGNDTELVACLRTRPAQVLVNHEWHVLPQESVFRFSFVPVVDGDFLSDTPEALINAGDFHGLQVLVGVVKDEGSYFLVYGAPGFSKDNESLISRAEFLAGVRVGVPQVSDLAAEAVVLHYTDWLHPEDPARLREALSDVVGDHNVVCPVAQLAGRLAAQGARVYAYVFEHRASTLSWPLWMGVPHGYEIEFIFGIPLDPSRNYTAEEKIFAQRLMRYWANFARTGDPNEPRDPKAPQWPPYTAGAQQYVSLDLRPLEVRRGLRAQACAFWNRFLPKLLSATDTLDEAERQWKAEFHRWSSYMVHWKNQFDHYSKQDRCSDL

SMILES | inhibition [1] [%] | inhibition [2] | viability at 48 h, 12.5 µM [3] [%] | viability at 48 h, 50 µM [4] [%] | viability at 48 h, 6.25 µM [5] [%] | IC50 [6] [µM] | viability at 48 h, 100 µM [7] [%] | viability at 48 h, 25 µM [8] [%] | IC50 [9] [µM] | Ki [10] [µM] | Ki [11] [µM]
CN(C)C(=O)Oc1cc(OC(=O)N(C)C)cc(C(=O)/C=C/c2ccc(O)cc2)c1 | < 50 |  |  |  |  |  |  |  |  |  | 
COc1cc(/C=C/C(=O)CC(=O)/C=C/c2ccc(O)c(OC)c2)ccc1O |  | Active |  |  |  |  |  |  |  |  | 
CCN(C)C(=O)Oc1ccc(/C=C/C(=O)c2ccc(O)cc2)cc1 | > 50 |  | 80.8 | 22.4 | 91.7 | 6.08 | 1.39 | 51.5 |  |  | 
CCN(C)C(=O)Oc1cccc(C(=O)/C=C/c2ccc(OC)cc2)c1 | > 50 |  | 100 | 66.3 | 101 | 3.93 | 0.63 | 85.1 |  |  | 
CCN(C)C(=O)Oc1cccc(C(=O)/C=C/c2ccc(O)cc2)c1 | > 50 |  | 68 | 17.4 | 96.2 | 4.37 | 5.42 | 49.2 |  |  | 
CCN(CC)C(=O)Oc1cccc(C(=O)/C=C/c2ccc(OC)cc2)c1 | < 50 |  |  |  |  |  |  |  |  |  | 
COc1ccc(/C=C/C(=O)c2cccc(OC(=O)N(C)C)c2)cc1 | > 50 |  | 95.3 | 20 | 101 | 3.37 | 0.67 | 74.3 | 8.05 |  | 
COc1ccc(/C=C/C(=O)c2ccc(O)cc2)cc1 | < 50 |  |  |  |  |  |  |  |  |  | 
COc1ccc(/C=C/C(=O)c2cccc(O)c2)cc1 | < 50 |  |  |  |  |  |  |  |  |  | 
CCN(C)C(=O)Oc1cccc([C@H](C)N(C)C)c1 [RIVASTIGMINE] |  |  | 94.7 | 72.7 | 98.5 |  | 56.4 | 86.6 |  |  | 
CN(C)C(=O)Oc1ccccc1C(=O)/C=C/c1ccc(O)cc1 | < 50 |  |  |  |  |  |  |  |  |  | 
CN(C)C(=O)Oc1ccc(/C=C/C(=O)c2ccc(O)cc2)cc1 | > 50 |  | 86.6 | 28.9 | 100 | 4.48 | 13.1 | 60.4 |  |  | 
CCN(C)C(=O)Oc1ccc(C(=O)/C=C/c2ccc(O)cc2)cc1 | < 50 |  |  |  |  |  |  |  |  |  | 
CN(C)C(=O)Oc1ccc(/C=C/C(=O)c2cccc(O)c2)cc1 | < 50 |  |  |  |  |  |  |  |  |  | 
COc1ccc(/C=C/C(=O)c2cccc(OC(=O)N(C(C)C)C(C)C)c2)cc1 | < 50 |  |  |  |  |  |  |  |  |  | 
CCN(C)C(=O)Oc1cc(OC(=O)N(C)CC)cc(C(=O)/C=C/c2ccc(O)cc2)c1 | < 50 |  |  |  |  |  |  |  |  |  | 
CN(C)C(=O)Oc1ccc(C(=O)/C=C/c2ccc(O)cc2)cc1 | < 50 |  |  |  |  |  |  |  |  |  | 
CCN(CC)C(=O)Oc1cccc(C(=O)/C=C/c2ccc(O)cc2)c1 | < 50 |  |  |  |  |  |  |  |  |  | 
CN(C)C(=O)Oc1cccc(/C=C/C(=O)c2ccc(O)cc2)c1 | > 50 |  | 69.9 | 11.2 | 83.9 | 2.19 | 4.37 | 46.2 |  |  | 
CC(C)N(C(=O)Oc1cccc(C(=O)/C=C/c2ccc(O)cc2)c1)C(C)C | < 50 |  |  |  |  |  |  |  |  |  | 
CCN(C)C(=O)Oc1cccc(/C=C/C(=O)c2ccc(O)cc2)c1 | > 50 |  | 88.7 | 16.6 | 95.1 | 2.52 | 2.97 | 60.2 |  |  | 
CN(C)C(=O)Oc1cccc(C(=O)/C=C/c2ccc(O)cc2)c1 | > 50 |  | 96.5 to 96.7 | 71.8 | 102 | 0.36 | 48.3 | 94.6 | 0.87 | 0.16 | 0.52
CCN(C)C(=O)Oc1ccc(C(=O)/C=C/c2ccc(OC)cc2)cc1 | > 50 |  | 86.1 | 52.7 | 95.5 | 7.36 | 0.22 | 83.2 |  |  | 
CCN(C)C(=O)Oc1ccc(/C=C/C(=O)c2cccc(O)c2)cc1 | > 50 |  | 93.9 | 16.5 | 96.1 | 5.6 | 0.81 | 67.1 |  |  | 
CCN(C)C(=O)Oc1ccccc1C(=O)/C=C/c1ccc(O)cc1 | > 50 |  | 76.4 | 51.7 | 86 | 4.37 to 5.97 | 52.2 | 64.7 |  |  | 
CCN(C)C(=O)Oc1cccc(/C=C/C(=O)c2cccc(O)c2)c1 | > 50 |  | 88.2 | 11.2 | 101 | 2.87 | 0.16 | 53 |  |  | 
COc1ccc(/C=C/C(=O)c2ccc(OC(=O)N(C)C)cc2)cc1 | < 50 |  |  |  |  |  |  |  |  |  | 
CN(C)C(=O)Oc1cccc(/C=C/C(=O)c2cccc(O)c2)c1 | > 50 |  | 82.6 | 15.1 | 85.9 | 1.91 | 1.03 | 57.1 |  |  | 
